Legend:
[1] = species: Oryctolagus cuniculus; test: Negative log of minimum effective dose (moles per kilogram) in rabbits (hypnotic); format: functional
[2] = Negative log of molar concentration (-log ED50) required to reduce cell division by 50% in Arbacia egg; format: functional
[3] = Compound is evaluated for […] log k; format: physicochemical; conditions: octanol/water
Method in brief: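 Log k' was measured by reverse-phase HPLC on dry-packed deactivated C18/Corasil columns (10 and 50 cm, 2-mm i.d.) at 22 °C, flow 1 mL/min, with UV detection at 254 nm. The mobile phase was methanol-modified aqueous phosphate buffer at μ 0.15. Void time came from methanol injection, and k' = (tr − t0)/t0.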

[4] = species: Rattus norvegicus; format: functional
[5] = (§1) pKa value is evaluated; format: physicochemical
[6] = A pKa value is evaluated; format: physicochemical
[7] = ACompound is evaluated for […] log k; format: physicochemical; conditions: octanol/water
Method in brief: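 Log k' was measured by reverse-phase HPLC on dry-packed deactivated C18/Corasil columns (10 and 50 cm, 2-mm i.d.) at 22 °C, flow 1 mL/min, with UV detection at 254 nm. The mobile phase was methanol-modified aqueous phosphate buffer at μ 0.15. Calculated pH was 7.45 for sulfonamides and 7.31 for barbiturates. Void time came from methanol injection, and k' = (tr − t0)/t0.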

[8] = test system: Escherichia coli; test: Minimum inhibitory concentration (bacteriostatic) against Escherichia coli at pH 7.2 (Sauterne''s medium); format: functional
[9] = pKa value is evaluated; activity is unretained; format: physicochemical
Method in brief: (§2)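 Determined in-house by computer-controlled spectrophotometric titration (absorbance vs. pH) of each sulfonamide. Samples were in buffered aqueous solution of HCl/HOAc/Mops/glycine, 0.0005 N each. A manual wavelength scan of each compound set the wavelength at which its titration was run.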

[10] = as §1; format: physicochemical; method in brief: as §2; remark: listed apart in the source
[11] = test system: Escherichia coli; test: Minimum inhibitory concentration (bacteriostatic) against Escherichia coli at pH 7.4; format: functional
[12] = Negative log of Langmuir's alpha constant (-log alpha), which is inversely proportional to the effective binding constant (protein binding); format: ADME

Row | Structure (SMILES) | -Log C [1] | -Log ED50 [2] | Log K [3] | pKa [5] | -Log C [8] | -Log C [11] | -Log alpha [12] | other results
1 | C=CCC1(CC=C)C(=O)NC(=O)NC1=O [ALLOBARBITAL] | 3.54 | 1.79 | 0.6 | – | – | – | – | –
2 | CCC1(CCC(C)C)C(=O)NC(=O)NC1=O [AMOBARBITAL] | – | 2.82 | 1.33 | – | – | – | – | –
3 | C=CCC1(C(C)C)C(=O)NC(=O)NC1=O [APROBARBITAL] | 3.6 | 2.01 | 0.75 | 7.73 | – | – | – | -Log C [4]: 2.41
4 | CCC1(CC)C(=O)NC(=O)NC1=O [BARBITAL] | 3.09 | 1.49 | 0.16 | 7.75 | – | – | – | -Log C [4]: 1.32
5 | CCC(C)C1(CC)C(=O)NC(=O)NC1=O (stereo not drawn) [BUTABARBITAL] | 3.63 | – | – | – | – | – | – | pKa [6]: 7.89; Log K [7]: 0.95
6 | C=CCC1(CC(C)C)C(=O)NC(=O)NC1=O [BUTALBITAL] | 3.63 | – | 1.01 | 7.54 | – | – | – | -Log C [4]: 2.8
7 | CCC1(C2=CCCCC2)C(=O)NC(=O)NC1=O [CYCLOBARBITAL] | – | 2.24 | 0.91 | 7.36 | – | – | – | –
8 | CN1C(=O)NC(=O)C(C)(C2=CCCCC2)C1=O (stereo not drawn) [HEXOBARBITAL] | 4.37 | – | 1.13 | – | – | – | – | pKa [6]: 7.36
9 | CCC1(CC)C(=O)NC(=O)N(C)C1=O [METHARBITAL] | 3.12 | – | 0.71 | – | – | – | – | –
10 | C=CCC1(C(C)C#CCC)C(=O)NC(=O)N(C)C1=O (stereo not drawn) [METHOHEXITAL] | 4.74 | – | 1.96 | 4.74 | – | – | – | –
11 | CCCC(C)C1(CC)C(=O)NC(=O)NC1=O (stereo not drawn) [PENTOBARBITAL] | 4.05 | 2.92 | 1.32 | 8.02 | – | – | – | -Log C [4]: 3.07
12 | CCC1(c2ccccc2)C(=O)NC(=O)NC1=O [PHENOBARBITAL] | 3.32 | 2.02 | 0.56 | 7.26 | – | – | – | -Log C [4]: 1.88
13 | C=CCC1(C(C)CCC)C(=O)NC(=O)NC1=O (stereo not drawn) [SECOBARBITAL] | 4.2 | 3.62 | 1.52 | 7.92 | – | – | – | -Log C [4]: 3.19
14 | CC(=O)NS(=O)(=O)c1ccc(N)cc1 [SULFACETAMIDE] | – | – | – | – | -0.52 | 3.248 | -3.15 | Log K [9]: activity is unretained; pKa [10]: 5.78
15 | Nc1ccc(S(=O)(=O)Nc2ncccn2)cc1 [SULFADIAZINE] | – | – | 0.223 | – | -0.08 | 4.337 | -2.99 | –
16 | [H]/N=C(/N)NS(=O)(=O)c1ccc(N)cc1 [SULFAGUANIDINE] | – | – | -0.00612 | 12 | 1.81 | – | – | –
17 | Cc1ccnc(NS(=O)(=O)c2ccc(N)cc2)n1 [SULFAMERAZINE] | – | – | 0.829 | 6.98 | 0.06 | 4.469 | -2.23 | –
18 | Cc1cc(C)nc(NS(=O)(=O)c2ccc(N)cc2)n1 [SULFAMETHAZINE] | – | – | 1.49 | 7.7 | 0.11 | – | -2.28 | –
19 | Cc1cc(NS(=O)(=O)c2ccc(N)cc2)no1 [SULFAMETHOXAZOLE] | – | – | – | – | 0.06 | 4.634 | -2.51 | –
20 | COc1ccc(NS(=O)(=O)c2ccc(N)cc2)nn1 [SULFAMETHOXYPYRIDAZINE] | – | – | 1.35 | 7.2 | 0 | 4.57 | -1.75 | –
21 | Nc1ccc(S(N)(=O)=O)cc1 [SULFANILAMIDE] | – | – | – | – | -2.11 | 2.824 | -2.98 | –
22 | Nc1ccc(S(=O)(=O)Nc2nccs2)cc1 [SULFATHIAZOLE] | – | – | 0.887 | 7.25 | -0.18 | 4.597 | -2.45 | –
23 | Cc1noc(NS(=O)(=O)c2ccc(N)cc2)c1C [SULFISOXAZOLE] | – | – | 0.762 | – | -0.45 | 4.56 | -1.73 | –
24 | C=CCC1(C(C)CCC)C(=O)NC(=S)NC1=O (stereo not drawn) [THIAMYLAL] | 4.15 | – | 1.72 | – | – | – | – | –
25 | CCCC(C)C1(CC)C(=O)NC(=S)NC1=O (stereo not drawn) [THIOPENTAL] | 3.98 | – | 1.52 | – | – | – | – | –

— ChEMBL document CHEMBL1122241, “A simplified high-pressure liquid chromatography method for determining lipophilicity for structure-activity relationships” (J Med Chem, 1983)
